The text below walks through data of ChEMBL document CHEMBL1127682, “Resolution, absolute stereochemistry, and pharmacology of the S-(+)- and R-(-)-isomers of the apparent partial AMPA receptor agonist (R,S)-2-amino-3-(3-hydroxy-5-phenylisoxazol-4-yl)propionic acid [(R,S)-APPA]” (J Med Chem, 1994).

As usually defined, the IC50 is the point on the concentration scale where inhibition reaches its midpoint. By Ki is commonly meant the equilibrium dissociation constant of an inhibitor or competing ligand from its target. The low end stands for a stronger hold on the target, the high end for a looser hold on the target. What is called EC50 is the concentration needed to bring the measured effect to its halfway point. A higher EC50 goes with weaker potency.

Assay [1] addresses Glutamate receptor ionotropic, NMDA 1 (Rattus norvegicus, UniProt P35439). Nature of the assay: Compound was evaluated for the inhibition of binding of [3H]glycine to NMDA receptor.
Assay [2] has as its target Glutamate NMDA receptor. Put plainly: Compound was evaluated for the inhibition of binding of [3H]- MK-801 to NMDA receptor. Type of assay: protein-complex assay.
In assay [3] the target is T1, Glutamate receptor ionotropic, AMPA (Rattus norvegicus, UniProt P19490+P19491+P19492+P19493). Put plainly: Compound was evaluated for the inhibition of binding of [3H]AMPA to the AMPA receptor. Type of assay: protein-complex assay.
Assay [4] deals with Glutamate NMDA receptor. Put plainly: Compound was evaluated for the inhibition of binding of [3H]- CPP to NMDA receptor. The class given is protein-complex assay.
The target in assay [5] is T1, Glutamate receptor ionotropic, AMPA. Nature of the assay: Compound was evaluated for the antagonist activity on AMPA receptor in rat cortical wedge preparation. Type of assay: functional.
Assay [6] has as its target Glutamate receptor ionotropic, kainate. Nature of the assay: Compound was evaluated for the inhibition of binding of [3H]-Kainic acid to kianic acid receptor. Type of assay: protein-complex assay.
The target of assay [7] is T1, Glutamate receptor ionotropic, AMPA. Put plainly: Compound was evaluated for the agonist activity on AMPA receptor in rat cortical wedge preparation. The class given is functional.
A further assay is filed under the species Rattus norvegicus. Nature of the assay: The compound was evaluated for agonist sensitivity to antagonist NBQX. Type of assay: functional. Put shortly:
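Rat cortical wedges (500-μm, cortex plus corpus callosum) superfused with Mg2+- and Ca2+-free oxygenated Krebs buffer at room temperature; agonist depolarization concentration-response curves recorded with and without 0.5 μM NBQX; pKi calculated from the parallel shift; means ± SEM of at least three experiments.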

Turning to `N[C@H](Cc1c(O)noc1-c1ccccc1)C(=O)O`, the IC50 (in assay [1]; on Glutamate NMDA receptor [2]; in assay [3]; at Glutamate NMDA receptor [4]; in assay [6]) was above 100 µM throughout. In addition, the Ki in assay [5] came to 286 µM.

For the molecule `N[C@@H](Cc1c(O)noc1-c1ccccc1)C(=O)O`, the IC50 is above 100 µM in assay [1]; above 100 µM at Glutamate NMDA receptor [2]; 6 µM in assay [3]; above 100 µM at Glutamate NMDA receptor [4]; above 100 µM in assay [6]. The molecule also came in with an EC50 in assay [7] of 230 µM. Further, in the assay filed under Rattus norvegicus, the “Log Ki” value is recorded as -6.3.

As for `NC(Cc1c(O)noc1-c1ccccc1)C(=O)O` (racemic), the IC50 in assay [1] was above 100 µM; on Glutamate NMDA receptor [2] it was above 100 µM; in assay [3], 35 µM; on Glutamate NMDA receptor [4], above 100 µM; in assay [6], above 100 µM. Further, in assay [7], the half-maximal effective concentration (EC50) is 385 µM.

Take `Cc1onc(O)c1CC(N)C(=O)O` (racemic) [(R,S)-AMPA]: the “Log Ki” value in the assay listed under Rattus norvegicus is on record as -6.56.

Consider `C=C(C)[C@H]1CN[C@H](C(=O)O)[C@H]1CC(=O)O` [KAINIC ACID], for which the IC50 (in assay [1]; at Glutamate NMDA receptor [2]; on Glutamate NMDA receptor [4]) was above 100 µM throughout. Besides, the “Log Ki” value in the assay filed under Rattus norvegicus is reported as -5.42.
